# Measured values: ChEMBL document CHEMBL1152452, “Modifications incorporated in CpG motifs of oligodeoxynucleotides lead to antagonist activity of toll-like receptors 7 and 9” (2009)
# Calls of active or inactive are those of the source. No cut-off for these calls is given here.
# Legend:
# [1] = system: Mus musculus; test: Immunostimulatory activity in C57BL/6 mouse assessed as inhibition of LPS-induced IL6 production in serum at 10 mg/kg, sc administered 24 hrs prior to LPS challenge measured after 2 hrs by Luminex multiplex assay
# [2] = system: Mus musculus; test: Immunostimulatory activity in C57BL/6 mouse assessed as inhibition of 5'-CTATCTGACGTTCTCTGT-3'-induced IL12 production in serum at 5 mg/kg, sc administered 24 hrs prior to 5'-CTATCTGACGTTCTCTGT-3' challenge measured after 2 hrs by sandwich ELISA; assay type: functional; conditions: C57BL/6, sc, route subcutaneous
# Method in brief: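 C57BL/6 mice were pretreated sc in the right flank with 2, 5 or 10 mg/kg ODN. After 24 h, the TLR9 agonist ODN was given at 0.5 mg/kg sc in the left flank. Serum IL-12 was measured by ELISA 2 h later. Representative of two experiments.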
# [3] = system: Mus musculus; test: Immunostimulatory activity in C57BL/6 mouse assessed as inhibition of LPS-induced KC production in serum at 10 mg/kg, sc administered 24 hrs prior to LPS challenge measured after 2 hrs by Luminex multiplex assay
# [4] = system: Mus musculus; test: Immunostimulatory activity in C57BL/6 mouse assessed as inhibition of LPS-induced IL12 production in serum at 10 mg/kg, sc administered 24 hrs prior to LPS challenge measured after 2 hrs by Luminex multiplex assay
# [5] = system: Mus musculus; test: Immunostimulatory activity in C57BL/6 mouse assessed as inhibition of TLR3 agonist-induced MCP1 production in serum at 10 mg/kg, sc administered 24 hrs prior to TLR3 agonist challenge measured after 2 hrs by Luminex multiplex assay
# [6] = system: Mus musculus; test: Immunostimulatory activity in C57BL/6 mouse assessed as inhibition of 5'-CTATCTGACGTTCTCTGT-3'-induced IL12 production in serum at 10 mg/kg, sc administered 24 hrs prior to 5'-CTATCTGACGTTCTCTGT-3' challenge measured after 2 hrs by sandwich ELISA; assay type: functional; conditions: C57BL/6, sc, route subcutaneous
# Method in brief: (§1)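 C57BL/6 mice received 10 mg/kg ODN sc in the right flank. The TLR9 agonist ODN was then given at 0.5 mg/kg sc in the left flank 24, 48 or 72 h later. Serum IL-12 was measured by ELISA 2 h after challenge. Naive serum served as reference. Representative of three experiments.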
# [7] = system: Mus musculus; test: Immunostimulatory activity in C57BL/6 mouse assessed as inhibition of 5'-CTATCTGACGTTCTCTGT-3'-induced IL12 production in serum at 10 mg/kg, sc administered 72 hrs prior to 5'-CTATCTGACGTTCTCTGT-3' challenge measured after 2 hrs by sandwich ELISA; assay type: functional; conditions: C57BL/6, sc, route subcutaneous
# Method in brief: as §1
# [8] = system: Mus musculus; test: Immunostimulatory activity in C57BL/6 mouse assessed as inhibition of TLR7 agonist-induced KC production in serum at 5 mg/kg, sc administered 24 hrs prior to TLR7 agonist challenge measured after 2 hrs by Luminex multiplex assay; assay type: functional; conditions: C57BL/6, sc, route subcutaneous
# [9] = system: Mus musculus; test: Immunostimulatory activity in C57BL/6 mouse assessed as inhibition of 5'-CTATCTGACGTTCTCTGT-3'-induced IL12 production in serum at 10 mg/kg, sc administered 48 hrs prior to 5'-CTATCTGACGTTCTCTGT-3' challenge measured after 2 hrs by sandwich ELISA; assay type: functional; conditions: C57BL/6, sc, route subcutaneous
# Method in brief: as §1
# [10] = system: Mus musculus; test: Immunostimulatory activity in C57BL/6 mouse assessed as inhibition of TLR3 agonist-induced KC production in serum at 10 mg/kg, sc administered 24 hrs prior to TLR3 agonist challenge measured after 2 hrs by Luminex multiplex assay
# [11] = system: Mus musculus; test: Immunostimulatory activity in C57BL/6 mouse assessed as inhibition of 5'-CTATCTGACGTTCTCTGT-3'-induced MIP1a production in serum at 5 mg/kg, sc administered 24 hrs prior to 5'-CTATCTGACGTTCTCTGT-3' challenge measured after 2 hrs by Luminex multiplex assay; assay type: functional; conditions: C57BL/6, sc, route subcutaneous
# [12] = system: Mus musculus; test: Immunostimulatory activity in C57BL/6 mouse assessed as inhibition of TLR3 agonist-induced IL10 production in serum at 10 mg/kg, sc administered 24 hrs prior to TLR3 agonist challenge measured after 2 hrs by Luminex multiplex assay
# [13] = system: Mus musculus; test: Immunostimulatory activity in C57BL/6 mouse assessed as inhibition of TLR7 agonist-induced IL6 production in serum at 5 mg/kg, sc administered 24 hrs prior to TLR7 agonist challenge measured after 2 hrs by Luminex multiplex assay; assay type: functional; conditions: C57BL/6, sc, route subcutaneous
# [14] = system: Mus musculus; test: Immunostimulatory activity in C57BL/6 mouse assessed as inhibition of LPS-induced MIG production in serum at 10 mg/kg, sc administered 24 hrs prior to LPS challenge measured after 2 hrs by Luminex multiplex assay
# [15] = system: Mus musculus; test: Immunostimulatory activity in C57BL/6 mouse assessed as inhibition of LPS-induced IP10 production in serum at 10 mg/kg, sc administered 24 hrs prior to LPS challenge measured after 2 hrs by Luminex multiplex assay
# [16] = system: Mus musculus; test: Immunostimulatory activity in C57BL/6 mouse assessed as inhibition of 0.5 mg/kg 5'-CTATCTGACGTTCTCTGT-3'-induced IL12 production in serum at 10 mg/kg, sc administered 24 hrs prior to 5'-CTATCTGACGTTCTCTGT-3' challenge measured after 2 hrs by sandwich ELISA; assay type: functional
# Method in brief: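 C57BL/6 mice received 10 mg/kg ODN sc in the right flank. After 24 h, the CpG TLR9 agonist ODN was given sc in the left flank at 0.25, 0.5 or 1 mg/kg. Serum IL-12 was measured by ELISA 2 h after challenge. Naive mice served as reference. Representative of two experiments.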
smiles,measurement,setting,value
COC1[C@H](n2cnc3c(=O)[nH]c(N)nc32)O[C@H](COP(=O)(S)O[C@H]2C[C@H](n3cc(C)c(N)nc3=O)O[C@@H]2COP(=O)(S)O[C@H]2C[C@H](n3cnc4c(N)ncnc43)O[C@@H]2COP(=O)(S)O[C@H]2C[C@H](n3cnc4c(=O)[nH]c(N)nc43)O[C@@H]2COP(=O)(S)O[C@H]2C[C@H](n3cc(C)c(=O)[nH]c3=O)O[C@@H]2COP(=O)(S)O[C@H]2C[C@H](n3ccc(N)nc3=O)O[C@@H]2COP(=O)(S)O[C@H]2C[C@H](n3cc(C)c(=O)[nH]c3=O)O[C@@H]2COP(=O)(S)O[C@H]2C[C@H](n3cnc4c(N)ncnc43)O[C@@H]2COP(=O)(S)O[C@H]2C[C@H](n3cc(C)c(=O)[nH]c3=O)O[C@@H]2COP(=O)(S)O[C@H]2C[C@H](n3ccc(N)nc3=O)O[C@@H]2CO)[C@H]1OP(=O)(S)OC[C@H]1O[C@@H](n2cc(C)c(=O)[nH]c2=O)C[C@@H]1OP(=O)(S)OC[C@H]1O[C@@H](n2cc(C)c(=O)[nH]c2=O)C[C@@H]1OP(=O)(S)OC[C@H]1O[C@@H](n2ccc(N)nc2=O)C[C@@H]1OP(=O)(S)OC[C@H]1O[C@@H](n2cc(C)c(=O)[nH]c2=O)C[C@@H]1OP(=O)(S)OC[C@H]1O[C@@H](n2ccc(N)nc2=O)C[C@@H]1OP(=O)(S)OC[C@H]1O[C@@H](n2cc(C)c(=O)[nH]c2=O)C[C@@H]1OP(=O)(S)OC[C@H]1O[C@@H](n2cnc3c(=O)[nH]c(N)nc32)C[C@@H]1OP(=O)(S)OC[C@H]1O[C@@H](n2cc(C)c(=O)[nH]c2=O)C[C@@H]1O (stereo partly specified),Activity,[1],inactive
same,inhibition in vivo at 5 mg/kg,[2],66%
same,Activity,[3],inactive
same,Activity,[4],inactive
same,Activity,[5],inactive
same,inhibition in vivo at 10 mg/kg,[6],81%
same,inhibition in vivo at 10 mg/kg,[7],35%
same,inhibition in vivo at 5 mg/kg,[8],50%
same,inhibition in vivo at 10 mg/kg,[9],57%
same,Activity,[10],inactive
same,inhibition in vivo at 5 mg/kg,[11],50%
same,Activity,[12],inactive
same,inhibition in vivo at 5 mg/kg,[13],50%
same,Activity,[14],inactive
same,Activity,[15],inactive
same,inhibition (INH),[16],66%
